Results published in ChEMBL document CHEMBL4033712, “Synthesis and biological evaluation of new C-12(α/β)-(N-) sulfamoyl-phenylamino-14-deoxy-andrographolide derivatives as potent anti-cancer agents” (Bioorg Med Chem Lett, 2017).

Columns and labels:
Format in all cases: functional
MCF7 = test: Growth inhibition of human MCF7 cells incubated for 48 hrs by sulforhodamine B assay; details: MCF7, 48 h; for CC50: read-out: LC50 (the source's name)
Procedure, shortened: (§1)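 NCI-60 five-dose screen at 0.01, 0.1, 1, 10 and 100 µM, 48 h incubation, sulforhodamine B end point. GI50 (50% decrease in net growth), TGI (total growth inhibition) and LC50 (net 50% loss of initial cells) taken from log concentration versus % growth inhibition curves.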

EKVX = test: Growth inhibition of human EKVX cells incubated for 48 hrs by sulforhodamine B assay; details: for CC50: read-out: LC50 (the source's name); procedure, shortened: as §1
786-0 = test: Growth inhibition of human 786-0 cells incubated for 48 hrs by sulforhodamine B assay; details: 786-0, 48 h; procedure, shortened: as §1
SF-539 = test: Growth inhibition of human SF539 cells incubated for 48 hrs by sulforhodamine B assay; details: SF-539, 48 h; for CC50: read-out: LC50 (the source's name)
Procedure, shortened: (§2)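 NCI 60 human tumour cell line panel, five-dose study at 0.01, 0.1, 1, 10 and 100 µM, 48 h incubation. Sulforhodamine B protein-binding dye end point. GI50 (50% decrease in net cell growth), TGI (total growth inhibition) and LC50 (net 50% loss of initial cells) read from log concentration versus % growth inhibition curves.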

NCI-H522 = test: Growth inhibition of human NCI-H522 cells incubated for 48 hrs by sulforhodamine B assay; details: NCI-H522, 48 h; for CC50: read-out: LC50 (the source's name); procedure, shortened: as §1
A549 = test: Growth inhibition of human A549/ATCC cells incubated for 48 hrs by sulforhodamine B assay; details: A549, 48 h; for CC50: read-out: LC50 (the source's name); procedure, shortened: as §1
KM12 = test: Growth inhibition of human KM12 cells incubated for 48 hrs by sulforhodamine B assay; details: KM12, 48 h; for CC50: read-out: LC50 (the source's name); procedure, shortened: as §1
T47D = test: Growth inhibition of human T47D cells incubated for 48 hrs by sulforhodamine B assay; details: for CC50: read-out: LC50 (the source's name); procedure, shortened: as §2
COLO 205 = test: Growth inhibition of human COLO205 cells incubated for 48 hrs by sulforhodamine B assay; details: COLO 205, 48 h; for CC50: read-out: LC50 (the source's name); procedure, shortened: as §1
HCT-15 = test: Growth inhibition of human HCT15 cells incubated for 48 hrs by sulforhodamine B assay; details: HCT-15, 48 h; for CC50: read-out: LC50 (the source's name); procedure, shortened: as §1
SK-MEL-28 = test: Growth inhibition of human SK-MEL-28 cells incubated for 48 hrs by sulforhodamine B assay; details: SK-MEL-28, 48 h; procedure, shortened: as §2
K562 = test: Growth inhibition of human K562 cells incubated for 48 hrs by sulforhodamine B assay; details: K562, 48 h; for CC50: read-out: LC50 (the source's name); procedure, shortened: as §1
BT-549 = test: Growth inhibition of human BT549 cells incubated for 48 hrs by sulforhodamine B assay; details: BT-549, 48 h; for CC50: read-out: LC50 (the source's name); procedure, shortened: as §1
OVCAR-8 = test: Growth inhibition of human OVCAR8 cells incubated for 48 hrs by sulforhodamine B assay; details: OVCAR-8, 48 h; for CC50: read-out: LC50 (the source's name); procedure, shortened: as §1
SF-295 = test: Growth inhibition of human SF295 cells incubated for 48 hrs by sulforhodamine B assay; details: SF-295, 48 h; for CC50: read-out: LC50 (the source's name); procedure, shortened: as §2
MDA-MB-435 = test: Growth inhibition of human MDA-MB-435 cells incubated for 48 hrs by sulforhodamine B assay; details: MDA-MB-435, 48 h; for CC50: read-out: LC50 (the source's name); procedure, shortened: as §1
RXF 393 = test: Growth inhibition of human RXF393 cells incubated for 48 hrs by sulforhodamine B assay; details: RXF 393, 48 h; for CC50: read-out: LC50 (the source's name); procedure, shortened: as §2
HL-60(TB) = test: Growth inhibition of human HL-60(TB) cells incubated for 48 hrs by sulforhodamine B assay; details: HL-60, 48 h; for CC50: read-out: LC50 (the source's name)
Procedure, shortened: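 NCI-60 five-dose screen at 0.01, 0.1, 1, 10 and 100 µM for 48 h, sulforhodamine B read-out. GI50 taken from log concentration versus % growth inhibition curves as the concentration giving 50% decrease in net cell growth.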

M14 = test: Growth inhibition of human M14 cells incubated for 48 hrs by sulforhodamine B assay; details: M14, 48 h; for CC50: read-out: LC50 (the source's name); procedure, shortened: as §1
HOP-92 = test: Growth inhibition of human HOP92 cells incubated for 48 hrs by sulforhodamine B assay; details: HOP-92, 48 h; for CC50: read-out: LC50 (the source's name); procedure, shortened: as §1
OVCAR-3 = test: Growth inhibition of human OVCAR3 cells incubated for 48 hrs by sulforhodamine B assay; details: OVCAR-3, 48 h; for CC50: read-out: LC50 (the source's name); procedure, shortened: as §1
SK-MEL-2 = test: Growth inhibition of human SK-MEL-2 cells incubated for 48 hrs by sulforhodamine B assay; details: SK-MEL-2, 48 h; for CC50: read-out: LC50 (the source's name); procedure, shortened: as §2
SNB-19 = test: Growth inhibition of human SNB19 cells incubated for 48 hrs by sulforhodamine B assay; details: SNB-19, 48 h; for CC50: read-out: LC50 (the source's name); procedure, shortened: as §2
HCT-116 = test: Growth inhibition of human HCT116 cells incubated for 48 hrs by sulforhodamine B assay; details: HCT-116, 48 h; for CC50: read-out: LC50 (the source's name); procedure, shortened: as §1
TK-10 = test: Growth inhibition of human TK10 cells incubated for 48 hrs by sulforhodamine B assay; details: TK-10, 48 h; for CC50: read-out: LC50 (the source's name); procedure, shortened: as §2
Hs-578T = test: Growth inhibition of human Hs 578T cells incubated for 48 hrs by sulforhodamine B assay; procedure, shortened: as §1
SK-MEL-5 = test: Growth inhibition of human SK-MEL-5 cells incubated for 48 hrs by sulforhodamine B assay; details: SK-MEL-5, 48 h; for CC50: read-out: LC50 (the source's name); procedure, shortened: as §2
NCI-H322M = test: Growth inhibition of human NCI-H322M cells incubated for 48 hrs by sulforhodamine B assay; details: for CC50: read-out: LC50 (the source's name); procedure, shortened: as §1

## C=C1CC[C@@H]2[C@](C)(COC(C)=O)[C@H](OC(C)=O)CC[C@@]2(C)[C@H]1CC(Nc1ccc(S(=O)(=O)Nc2nccs2)cc1)C1=CCOC1=O (stereo partly drawn)
MCF7
  GI50: 2.59 µM
  TGI: 13.6 µM
  CC50: > 100 µM
EKVX
  GI50: 14 µM
  TGI: 27 µM
  CC50: 52 µM
786-0
  GI50: 2.54 µM
  LC50 (concentration giving net 50% loss of initial cells): 23.6 µM
  TGI: 6.74 µM
SF-539
  GI50: 2.35 µM
  TGI: 6.31 µM
  CC50: 23.5 µM
NCI-H522
  GI50: 1.72 µM
  TGI: 4.32 µM
  CC50: 21.2 µM
A549
  GI50: 3.67 µM
  TGI: 11.2 µM
  CC50: 40.4 µM
KM12
  GI50: 7.57 µM
  TGI: 21.7 µM
  CC50: 53.3 µM
T47D
  GI50: 3.39 µM
  TGI: 20.8 µM
  CC50: > 100 µM
COLO 205
  GI50: 3.14 µM
  TGI: 10.5 µM
  CC50: 48.9 µM
HCT-15
  GI50: 1.73 µM
  TGI: 4.12 µM
  CC50: 9.84 µM
SK-MEL-28
  GI50: 3.95 µM
  LC50 (50% net cell kill): 41.8 µM
  TGI: 15.1 µM
K562
  GI50: 3.6 µM
  TGI: 29 µM
  CC50: > 100 µM
BT-549
  GI50: 2.43 µM
  TGI: 6.5 µM
  CC50: 23.1 µM
OVCAR-8
  GI50: 3.14 µM
  TGI: 10.8 µM
  CC50: 47.7 µM
SF-295
  GI50: 13.8 µM
  TGI: 27.2 µM
  CC50: 53.8 µM
MDA-MB-435
  GI50: 3.29 µM
  TGI: 12.7 µM
  CC50: 38 µM
RXF 393
  GI50: 2.36 µM
  TGI: 4.74 µM
  CC50: 9.53 µM
HL-60(TB)
  GI50: 3.01 µM
  TGI: 13.3 µM
  CC50: > 100 µM
M14
  GI50: 2.83 µM
  TGI: 10.5 µM
  CC50: 42.2 µM
HOP-92
  GI50: 12.4 µM
  TGI: 25.3 µM
  CC50: 52 µM
OVCAR-3
  GI50: 1.88 µM
  TGI: 3.64 µM
  CC50: 7.06 µM
SK-MEL-2
  GI50: 10.6 µM
  TGI: 24.3 µM
  CC50: 56.1 µM
SNB-19
  GI50: 4.36 µM
  TGI: 16.1 µM
  CC50: 46 µM
HCT-116
  GI50: 1.75 µM
  TGI: 3.75 µM
  CC50: 8 µM
TK-10
  GI50: 9.45 µM
  TGI: 21.2 µM
  CC50: 46.1 µM
Hs-578T
  GI50: 10.8 µM
  LC50: > 100 µM
  TGI: 60.4 µM
SK-MEL-5
  GI50: 4.79 µM
  TGI: 17.1 µM
  CC50: 41.3 µM
NCI-H322M
  GI50: 12 µM
  TGI: 24.9 µM
  CC50: 51.6 µM

## C=C1CC[C@@H]2[C@](C)(COC(C)=O)[C@H](OC(C)=O)CC[C@@]2(C)[C@H]1CC(Nc1ccc(S(=O)(=O)Nc2ncccn2)cc1)C1=CCOC1=O (stereo partly drawn)
MCF7
  GI50: 1.07 µM
  TGI: 4.54 µM
  CC50: > 100 µM
EKVX
  GI50: 8.18 µM
  TGI: 20.6 µM
  CC50: 45.6 µM
786-0
  GI50: 1.77 µM
  LC50 (concentration giving net 50% loss of initial cells): 6.51 µM
  TGI: 3.39 µM
SF-539
  GI50: 1.5 µM
  TGI: 2.94 µM
  CC50: 5.78 µM
NCI-H522
  GI50: 0.49 µM
  TGI: 2.07 µM
  CC50: 6.45 µM
A549
  GI50: 3.18 µM
  TGI: 9.98 µM
  CC50: 34.6 µM
KM12
  GI50: 2.33 µM
  TGI: 5.54 µM
  CC50: 17.8 µM
T47D
  GI50: 2 µM
  TGI: 5.46 µM
  CC50: > 100 µM
COLO 205
  GI50: 1.78 µM
  TGI: 3.8 µM
  CC50: 8.11 µM
HCT-15
  GI50: 1.21 µM
  TGI: 3.32 µM
  CC50: 9.15 µM
SK-MEL-28
  GI50: 1.69 µM
  LC50 (50% net cell kill): 6.2 µM
  TGI: 3.24 µM
K562
  GI50: 1.73 µM
  TGI: 11.7 µM
  CC50: > 100 µM
BT-549
  GI50: 1.64 µM
  TGI: 3.39 µM
  CC50: 7.04 µM
OVCAR-8
  GI50: 1.48 µM
  TGI: 3.55 µM
  CC50: 8.53 µM
SF-295
  GI50: 6.07 µM
  TGI: 18.7 µM
  CC50: 44.6 µM
MDA-MB-435
  GI50: 1.58 µM
  TGI: 3.77 µM
  CC50: 9.04 µM
RXF 393
  GI50: 1.95 µM
  TGI: 3.58 µM
  CC50: 6.6 µM
HL-60(TB)
  GI50: 1.3 µM
  TGI: 3.64 µM
  CC50: > 100 µM
M14
  GI50: 1.44 µM
  TGI: 3.98 µM
  CC50: 15.9 µM
HOP-92
  GI50: 3.1 µM
  TGI: 8.85 µM
  CC50: 31.1 µM
OVCAR-3
  GI50: 1.21 µM
  TGI: 2.54 µM
  CC50: 5.31 µM
SK-MEL-2
  GI50: 2.36 µM
  TGI: 7.2 µM
  CC50: 30.4 µM
SNB-19
  GI50: 1.63 µM
  TGI: 3.76 µM
  CC50: 8.65 µM
HCT-116
  GI50: 0.87 µM
  TGI: 2.49 µM
  CC50: 6.51 µM
TK-10
  GI50: 2.77 µM
  TGI: 6.03 µM
  CC50: 18.3 µM
Hs-578T
  GI50: 3.54 µM
  LC50: > 100 µM
  TGI: 24.4 µM
SK-MEL-5
  GI50: 1.9 µM
  TGI: 3.85 µM
  CC50: 7.81 µM
NCI-H322M
  GI50: 3.12 µM
  TGI: 11.1 µM
  CC50: 35.6 µM
